The species entered for experiment [1] is Cavia porcellus. Put plainly: Percent contraction of the guinea pig gall bladder uM; Inactive. The class given is functional. Summed up:
(§1)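 Isolated guinea pig gallbladder incubated with ligand at 37 °C, 30 µM for 30 min or 1 µM for 60 min. Contraction expressed as percent of the contraction induced by 1 µM CCK-8.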

The species named for experiment [2] is Cavia porcellus. Put plainly: Antagonist affinity (pKB) against contraction of guinea pig gall bladder measured at a dose 30 uM. Type of experiment: functional.
The species named for experiment [3] is Cavia porcellus. In words: (§2) Percent contraction of the guinea pig gall bladder uM. Type of experiment: functional. Also noted: concentration or dose not given beside the values. Summed up:
as §1

The species named for experiment [4] is Rattus norvegicus. In words: Anorectic potency in rats conditioned to a palatable liquid diet and fasted for 2 hours. Type of experiment: functional.
Experiment [5] has as its system Rattus norvegicus. In words: Maximal response of the rat to anorectic potency 30 min after intraperitoneal administration (0.5 uM/Kg). The class given is functional.
The target of experiment [6] is T1, Gastrin/cholecystokinin type B receptor (Homo sapiens, UniProt P32239).
T1 sequence (P32239 whole entry): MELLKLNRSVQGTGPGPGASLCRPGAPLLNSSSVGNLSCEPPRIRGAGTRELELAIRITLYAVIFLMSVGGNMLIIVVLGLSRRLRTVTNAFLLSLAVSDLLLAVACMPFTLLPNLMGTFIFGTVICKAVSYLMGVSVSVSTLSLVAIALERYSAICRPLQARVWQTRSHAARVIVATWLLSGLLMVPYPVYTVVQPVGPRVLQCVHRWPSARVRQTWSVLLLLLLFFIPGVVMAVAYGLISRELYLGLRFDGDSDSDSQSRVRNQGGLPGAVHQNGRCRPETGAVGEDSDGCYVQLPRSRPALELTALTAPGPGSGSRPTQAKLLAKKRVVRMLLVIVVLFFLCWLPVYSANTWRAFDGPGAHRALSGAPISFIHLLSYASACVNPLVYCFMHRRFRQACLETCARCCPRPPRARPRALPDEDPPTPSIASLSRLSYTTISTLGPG
In words: Concentration required to displace [125I]Bolton-Hunter CCK-8 from human Cholecystokinin type B receptor expressed in CHO-K1 cells. Type of experiment: cell-based.

The target of experiment [7] is T2, Cholecystokinin receptor type A (Homo sapiens, UniProt P32238).
T2 sequence (P32238 whole entry): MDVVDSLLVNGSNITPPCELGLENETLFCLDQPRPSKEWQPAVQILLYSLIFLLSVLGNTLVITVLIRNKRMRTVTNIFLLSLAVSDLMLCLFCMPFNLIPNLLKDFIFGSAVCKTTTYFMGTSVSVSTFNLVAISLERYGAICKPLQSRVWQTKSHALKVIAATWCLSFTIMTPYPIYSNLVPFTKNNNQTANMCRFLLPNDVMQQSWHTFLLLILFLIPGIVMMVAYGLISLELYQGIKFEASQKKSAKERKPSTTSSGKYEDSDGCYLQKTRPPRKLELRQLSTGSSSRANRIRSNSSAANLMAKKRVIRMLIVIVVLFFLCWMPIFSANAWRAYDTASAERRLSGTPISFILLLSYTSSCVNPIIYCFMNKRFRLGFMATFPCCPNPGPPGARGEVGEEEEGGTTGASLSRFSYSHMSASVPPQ
Put plainly: Concentration required to displace [125I]Bolton-Hunter CCK-8 from human Cholecystokinin type A receptor stably expressed in CHO-K1 cells. The class given is cell-based.

For experiment [8], the species on record is Cavia porcellus. Put plainly: Guinea pig gall bladder contraction by the compound at concentration 30 uM in the absence of MK329. Type of experiment: functional. Summed up:
as §1

Experiment [9] is filed under the species Cavia porcellus. Put plainly: Guinea pig gall bladder contraction by the compound at concentration 30 uM in the presence of MK329. The class given is functional. Summed up:
(§3)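 Isolated guinea pig gallbladder contraction induced by test ligand (30 µM screen), then reversed with MK-329 at 1 µM to confirm a CCK-A receptor-mediated response.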

Experiment [10] is filed under the species Cavia porcellus. In words: Percentage reversal of isolated guinea pig gall bladder contraction by the compound. Type of experiment: functional. A digest of the protocol:
as §3

Experiment [11] has as its system Rattus norvegicus. Put plainly: Maximal response of the rat to anorectic potency 30 min after intraperitoneal administration (1 uM/Kg). Type of experiment: functional.
For experiment [12], the species on record is Cavia porcellus. Described as §2. The class given is functional. A digest of the protocol:
as §1

The species named for experiment [13] is Cavia porcellus. In words: Guinea pig gall bladder contraction by the compound at concentration 1 uM in the absence of MK329. Type of experiment: functional. Summed up: as §1
Experiment [14] is filed under the species Cavia porcellus. Put plainly: Guinea pig gall bladder contraction by the compound at concentration 1 uM in the presence of MK329. The class given is functional.

Activity calls are given as the source filed them. The rule behind the calls is not given here.

For the compound `O=C(O)CN(C(=O)CN1C(=O)C(NC(=O)Nc2ccccc2)C(=O)N(c2ccccc2)c2ccccc21)c1ccccc1` (configuration not stated), the outcome in the experiment filed under Cavia porcellus [1] was inactive. In addition, the pKB (in general, the negative decadic logarithm of the KB, by convention in mol/L) in the experiment listed under Cavia porcellus [2] was determined as 6.33.

On to `CCN(CC)C(=O)CN1C(=O)C(NC(=O)Nc2ccccc2)C(=O)N(c2ccccc2)c2ccccc21` (configuration not stated), for which the Activity in the experiment filed under Cavia porcellus [3] is 38%.

Turning to `CSCC[C@H](NC(=O)[C@H](Cc1ccc(OS(=O)(=O)O)cc1)NC(=O)[C@@H](N)CC(=O)O)C(=O)NCC(=O)N[C@@H](Cc1c[nH]c2ccccc12)C(=O)N[C@@H](CCSC)C(=O)N[C@@H](CC(=O)O)C(=O)N[C@@H](Cc1ccccc1)C(N)=O` [SINCALIDE], the ED50 in the experiment listed under Rattus norvegicus [4] is 0.03 µmol/kg. This compound also registered a Max response in the experiment on Rattus norvegicus [5] of 96%.

On to `CCN(C(=O)CN1C(=O)C(NC(=O)Nc2ccccc2)C(=O)N(c2ccccc2)c2ccccc21)c1ccccc1` (configuration not stated), for which, in the experiment filed under Cavia porcellus [3], the Activity is reported as 66%.

With `CC(C)N(Cc1ccccc1)C(=O)CN1C(=O)C(NC(=O)Nc2ccccc2)C(=O)N(c2ccccc2)c2ccccc21` (configuration not stated), the Activity in the experiment listed under Cavia porcellus [3] is reported as 34%.

In the experiment listed under Cavia porcellus [3], `O=C(Nc1ccccc1)NC1C(=O)N(CC(=O)N(c2ccccc2)c2ccccc2)c2ccccc2N(c2ccccc2)C1=O` (configuration not stated) returned an Activity of 43%.

As for `CC(C)N(C(=O)CN1C(=O)C(NC(=O)Nc2ccccc2)C(=O)N(c2ccccc2)c2ccccc21)c1ccc(O)cc1` (configuration not stated), the IC50 (usually the concentration that gives 50% inhibition) in [6] is 15.8 nM; in [7], 39.8 nM. Further, the GPGB tension in the experiment listed under Cavia porcellus [8] turned out to be 2.25 g; in the experiment filed under Cavia porcellus [9], 0 g. The same compound had an Activity in the experiment listed under Cavia porcellus [3] of 81%. Moreover, the Reversal in the experiment filed under Cavia porcellus [10] turned out to be 100%. Moreover, in the experiment filed under Rattus norvegicus [4], the ED50 was 0.05 µmol/kg. In the experiment on Rattus norvegicus [11], this compound yielded a Max response of 74%.

With `COc1ccc(N(C(=O)CN2C(=O)C(NC(=O)Nc3ccccc3)C(=O)N(c3ccccc3)c3ccccc32)C(C)C)cc1` (configuration not stated), the figures for the IC50 in [6] and in experiment [7] were 50.1 nM and 79.4 nM, respectively. Moreover, the GPGB tension was 2.88 g in the experiment listed under Cavia porcellus [8] and 0.2 g in the experiment listed under Cavia porcellus [9]. Moreover, the Activity in the experiment filed under Cavia porcellus [12] was 82%; in the experiment filed under Cavia porcellus [3], 93%. In addition, the Reversal in the experiment listed under Cavia porcellus [10] is given as 107%. In the experiment listed under Rattus norvegicus [4], this compound came in with an ED50 of 0.07 µmol/kg. Besides, the Max response in the experiment on Rattus norvegicus [11] is 62%.

For `CC(C)N(C(=O)CN1C(=O)C(NC(=O)Nc2ccccc2)C(=O)N(c2ccccc2)c2ccccc21)c1ccc(C(=O)O)cc1` (configuration not stated), the IC50 is 39.8 nM in experiment [6] and 2510 nM in experiment [7]. The Activity in the experiment listed under Cavia porcellus [3] stood at 10%. The compound further displayed a pKB in the experiment filed under Cavia porcellus [2] of 6.14.

With `NCCN(C(=O)CN1C(=O)C(NC(=O)Nc2ccccc2)C(=O)N(c2ccccc2)c2ccccc21)c1ccccc1` (configuration not stated), the Activity in the experiment filed under Cavia porcellus [3] is 7%. In the experiment listed under Cavia porcellus [2], this compound had a pKB of 5.88.

Take `CC(C)N(C(=O)CN1C(=O)C(NC(=O)Nc2ccccc2)C(=O)N(c2ccccc2)c2ccccc21)c1ccc(N(C)C)cc1.O=C(O)C(F)(F)F` (configuration not stated): the values for the IC50 in experiment [6] and in [7] were 251 nM and 63.1 nM, respectively. Besides, the GPGB tension in the experiment listed under Cavia porcellus [13] is 2.55 g; in the experiment listed under Cavia porcellus [14], 0.01 g. The values for the Activity in the experiment filed under Cavia porcellus [12] and in the experiment filed under Cavia porcellus [3] were 46% and 75%, respectively. The Reversal in the experiment filed under Cavia porcellus [10] is on record as 100%. For the same compound, the ED50 in the experiment filed under Rattus norvegicus [4] is 0.09 µmol/kg. Further, in the experiment on Rattus norvegicus [11], the Max response amounted to 54%.

In turn, `CCOC(=O)CN(C(=O)CN1C(=O)C(NC(=O)Nc2ccccc2)C(=O)N(c2ccccc2)c2ccccc21)c1ccccc1` (configuration not stated) yielded an Activity in the experiment listed under Cavia porcellus [3] of 16%.

As to `O=C(CN1C(=O)C(NC(=O)Nc2ccccc2)C(=O)N(c2ccccc2)c2ccccc21)Nc1ccccc1` (configuration not stated), the result in the experiment filed under Cavia porcellus [1] was inactive. The compound further yielded a pKB in the experiment listed under Cavia porcellus [2] of 6.33.

The compound `CCCCN(C(=O)CN1C(=O)C(NC(=O)Nc2ccccc2)C(=O)N(c2ccccc2)c2ccccc21)c1ccccc1` (configuration not stated) gave an Activity in the experiment listed under Cavia porcellus [3] of 27%.

For `O=C(Nc1ccccc1)NC1C(=O)N(CC(=O)N(CCNC(=O)OCc2ccccc2)c2ccccc2)c2ccccc2N(c2ccccc2)C1=O` (configuration not stated), the result in the experiment filed under Cavia porcellus [1] was inactive.

In the case of `CC(C)N(C(=O)CN1C(=O)C(NC(=O)Nc2ccccc2)C(=O)N(c2ccccc2)c2ccccc21)c1ccc(F)cc1` (configuration not stated), the half-inhibitory concentration (IC50) in experiment [6] is 31.6 nM; in [7], 100 nM. In addition, the results for the GPGB tension in the experiment listed under Cavia porcellus [13] and in the experiment filed under Cavia porcellus [14] were 2.14 g and 0.34 g, respectively. Moreover, the Activity in the experiment filed under Cavia porcellus [12] amounted to 53%. Further, in the experiment listed under Cavia porcellus [10], the Reversal was 116%. Further, the ED50 in the experiment filed under Rattus norvegicus [4] was 0.2 µmol/kg. Also, the Max response with Rattus norvegicus [11] is recorded as 56%.

The compound `CC(C)N(C(=O)CN1C(=O)C(NC(=O)Nc2ccccc2)C(=O)N(c2ccccc2)c2ccccc21)c1ccc(N2CCOCC2)cc1` (configuration not stated) gave an IC50 in experiment [6] of 158 nM. The figures for the GPGB tension in the experiment listed under Cavia porcellus [13] and in the experiment filed under Cavia porcellus [14] were 1.88 g and 0.43 g, respectively. The compound further returned an Activity in the experiment filed under Cavia porcellus [12] of 74%. Moreover, the Reversal in the experiment listed under Cavia porcellus [10] was 123%. The compound also returned an ED50 in the experiment listed under Rattus norvegicus [4] of 0.2 µmol/kg. This compound also yielded a Max response in the experiment with Rattus norvegicus [11] of 26%.

Compound `CCCN(C(=O)CN1C(=O)C(NC(=O)Nc2ccccc2)C(=O)N(c2ccccc2)c2ccccc21)c1ccccc1` (configuration not stated) showed an Activity in the experiment listed under Cavia porcellus [3] of 50%.

In turn, `O=C(Nc1ccccc1)NC1C(=O)N(CC(=O)N(c2ccccc2)C2CCCCC2)c2ccccc2N(c2ccccc2)C1=O` (configuration not stated) registered an Activity in the experiment filed under Cavia porcellus [3] of 26%.

In the case of `CC(C)N(C(=O)CN1C(=O)C(NC(=O)Nc2ccccc2)C(=O)N(c2ccccc2)c2ccccc21)c1ccccc1` (configuration not stated), the GPGB tension in the experiment filed under Cavia porcellus [8] stood at 2.53 g; in the experiment listed under Cavia porcellus [9] it was 0.43 g. Besides, the Activity in the experiment filed under Cavia porcellus [3] came to 86%. Also, in the experiment filed under Cavia porcellus [10], the Reversal is 117%. In the experiment listed under Rattus norvegicus [4], this compound registered an ED50 of 0.95 µmol/kg. The compound further came in with a Max response in the experiment with Rattus norvegicus [11] of 48%.

For the compound `CC(C)N(C(=O)CN1C(=O)C(NC(=O)Nc2ccccc2)C(=O)N(c2ccccc2)c2ccccc21)C(C)C` (configuration not stated), in the experiment filed under Cavia porcellus [3], the Activity is reported as 21%.

Take `N#CCCN(C(=O)CN1C(=O)C(NC(=O)Nc2ccccc2)C(=O)N(c2ccccc2)c2ccccc21)c1ccccc1` (configuration not stated): in the experiment filed under Cavia porcellus [3], the Activity came to 32%.

For the compound `CN(C(=O)CN1C(=O)C(NC(=O)Nc2ccccc2)C(=O)N(c2ccccc2)c2ccccc21)c1ccccc1` (configuration not stated), in the experiment listed under Cavia porcellus [1], the result was inactive. Besides, in the experiment listed under Cavia porcellus [2], the pKB turned out to be 6.27.
